Results published in publication PMC7814465 (Cell reports, 2020).

Experiments:
GAPDH in HeLa cytosol = experiment: Sedimentation assay from HeLa cytosol, GAPDH; format: biochemical; settings: highest GR/PR concentrations
[1] = test system: TDP-43 (TDP-43-Tev-MBP/MBP-Tev-TDP-43-GFP); experiment: TDP-43 condensate formation with DPRs, microscopy; format: biochemical; settings: TMR-labeled DPR, equimolar (1x) or two-fold (2x), 2 μM TDP-43/TDP-43-GFP, Tev cleavage, 200 mM NaCl, pH 7.5
Outline: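 Size-exclusion-purified TDP-43-MBP-His (2 μM) was mixed with substoichiometric MBP-TDP-43-GFP-His (1:4–1:5). Condensates were imaged by laser scanning confocal microscopy.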

Impβ = experiment: Pull-down from HeLa cytosol, Impβ; format: binding; settings: biotinylated peptide, western blot
Outline: (§1)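 Biotin-DPR bait (5 μg per 10 μl beads) immobilised overnight with 2 mg/ml ovalbumin. Prey bound in B-buffer with 2 mg/ml BSA, washed without BSA, eluted in 2× SDS loading buffer. Two independent replicates.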

Imp7 = experiment: Pull-down from HeLa cytosol, Imp7; format: binding; settings: biotinylated peptide, western blot
Outline: as §1

TNPO1 (His-TNPO1) = experiment: SDD-AGE oligomer formation, TNPO1; format: biochemical; settings: 10-fold molar excess: 2 μM importin, 20 μM TMR-DPR, pH 7.5, 200 mM NaCl, 1 h RT
[2] = test system: Impβ (His-S-Impβ, in the absence of Impα); experiment: Sedimentation assay, Impβ alone; format: biochemical
Outline: (§2)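 Protein was 1 µM purified NTR alone, or 500 nM Impα with 500 nM Impβ. Samples were centrifuged 15 min at 21,000 g, 4°C. Equal volumes of supernatant and pellet were analysed by SDS-PAGE with Sypro-Ruby stain or western blot.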

Impα3 = experiment: Pull-down from HeLa cytosol, Impα3; format: binding; settings: biotinylated peptide, western blot
Outline: as §1

CRM1 = experiment: Sedimentation assay, CRM1; format: biochemical
Outline: as §2

Impb = settings: FRET sensors and bead Halo assays; ref Hayes et al., 2019; cited from earlier work
Impα3 (His-Impα3) = experiment: SDD-AGE oligomer formation, Impα3; format: biochemical, rat; settings: 10-fold molar excess: 2 μM importin, 20 μM TMR-DPR, pH 7.5, 200 mM NaCl, 1 h RT
[3] = test system: shuttling reporter (NLS and nuclear export signal); settings: HeLa cells incubated with peptides; ref Shi et al., 2017; cited from earlier work
[4] = test system: GR- or PR-induced TDP-43 condensates; experiment: Suppression of GR- or PR-induced TDP-43 condensates by NTRs; format: biochemical; settings: equimolar NTR; TMR-GR25 or TMR-PR25; Tev cleavage
Outline: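 SEC-purified TDP-43-MBP-His (2 μM) was mixed with MBP-TDP-43-GFP-His at 1:4–1:5, together with equimolar TMR-labelled DPR, with or without NTRs. Mixing preceded cleavage with 100 μg/ml His-Tev in 50 mM Tris pH 7.5, 200 mM NaCl, 2 mM DTT. Condensates were imaged by laser scanning confocal microscopy.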

GST-GR25 / TDP-43 = experiment: Sedimentation of GST-GR25 with TDP-43 and NTRs; format: biochemical; settings: equimolar NTR; three independent experiments
Outline: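 1 µM TDP-43-MBP-His was Tev-cleaved (20 µg/ml His-Tev, 60 min, 30°C) with or without equimolar GST-tagged DPR and/or NTRs. Samples were centrifuged 15 min at 21,000 g, 4°C. Equal volumes of supernatant and pellet were analysed by anti-GST western blot.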

TDP-43 [5] = experiment: Sedimentation of TDP-43 with GST-GR25 and NTRs; format: biochemical; settings: GST-GR25, NTR added prior to Tev cleavage; three independent experiments
Outline: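 1 µM TDP-43-MBP-His was Tev-cleaved (20 µg/ml His-Tev, 60 min, 30°C) with or without equimolar GST-tagged DPR and/or NTRs, then spun 15 min at 21,000 g, 4°C. Equal supernatant and pellet volumes were analysed by SDS-PAGE with Sypro-Ruby or western blot. Percentage of soluble cleaved TDP-43 is the mean ± SEM of three experiments, compared by one-way ANOVA with Dunnett's test.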

TDP-43 [6] = experiment: TDP-43 turbidity assay; format: biochemical; settings: n = 3
Outline: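 TDP-43-MBP-His (Ni-NTA then amylose purified) and TNPO1 were buffer-exchanged into 20 mM HEPES-NaOH pH 7.4, 150 mM NaCl, 1 mM DTT. TDP-43 at 5 µM final was combined with 2 µM DPR peptide (PBS control), 5 µM TNPO1, or both. Phase separation was started with 1 µg/ml Tev protease, and absorbance at 395 nm was followed over 16 h. Values were normalized to TDP-43 plus Tev alone.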

TDP-43 in HeLa cytosol = experiment: Suppression by NTRs of GR-induced precipitation of cytosolic TDP-43; format: biochemical; settings: equimolar NTR, three independent experiments
Outline: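 Cytosol came from digitonin-permeabilised HeLa cells, cleared at 21,000 g. TMR-DPRs were added and the mix held 15 min at 4°C, then spun at 21,000 g for 15 min. Equal volumes of pellet and supernatant were analysed by western blot.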

TDP-43 condensates = experiment: Suppression of phase separation of TDP-43 alone by NTRs; format: biochemical; settings: equimolar NTR, 5 μM TDP-43, Tev cleavage
Outline: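 TDP-43-MBP-His (Ni-NTA then amylose purified) and TNPO1 were buffer-exchanged into 20 mM HEPES-NaOH pH 7.4, 150 mM NaCl, 1 mM DTT. TDP-43 at 5 μM, with or without 5 μM TNPO1, was started with 1 μg/ml Tev protease. Absorbance at 395 nm was read over 16 h and normalised to TDP-43 + Tev alone.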

[7] = 10-fold molar excess of TMR-labeled DPR, n = 3
[8] = extremely high concentrations (up to 40x)

poly-PR: arginine-rich dipeptide repeat protein species; in the experiments mostly PR25
precipitation of GAPDH from HeLa cytosol (GAPDH in HeLa cytosol): not precipitated
TDP-43 condensate formation [1]: formation of condensates
binding in pull-down (Impβ): bound equally to both poly-GR and poly-PR
binding in pull-down (Imp7): bound equally to both poly-GR and poly-PR
oligomer formation of TNPO1 (SDS-resistant) (TNPO1 (His-TNPO1)): SDS-resis-tant oligomers
solubility of Impβ [2, 7]: remained mainly soluble
precipitation of Impβ, titration [2, 8]: only partial or no precipitation
binding in pull-down (Impα3): bound equally to both poly-GR and poly-PR
solubility of CRM1 (CRM1; [7]): remained mainly soluble
precipitation of CRM1, titration (CRM1; [8]): only partial or no precipitation
direct binding to Impb in vitro (Impb): direct binding
oligomer formation of Impα3 (SDS-resistant) (Impα3 (His-Impα3)): SDS-resis-tant oligomers
import of shuttling reporter [3]: reduced import

B1: TNPO1: nuclear import receptor, recombinant (protein)
chain: MVWDRQTKMEYEWKPDEQGLQQILQLLKESQSPDTTIQRTVQQKLEQLNQYPDFNNYLIFVLTKLKSEDEPTRSLSGLILKNNVKAHFQNFPNGVTDFIKSECLNNIGDSSPLIRATVGILITTIASKGELQNWPDLLPKLCSLLDSEDYNTCEGAFGALQKICEDSAEILDSDVLDRPLNIMIPKFLQFFKHSSPKIRSHAVACVNQFIISRTQALMLHIDSFIENLFALAGDEEPEVRKNVCRALVMLLEVRMDRLLPHMHNIVEYMLQRTQDQDENVALEACEFWLTLAEQPICKDVLVRHLPKLIPVLVNGMKYSDIDIILLKGDVEEDETIPDSEQDIRPRFHRSRTVAQQHDEDGIEEEDDDDDEIDDDDTISDWNLRKCSAAALDVLANVYRDELLPHILPLLKELLFHHEWVVKESGILVLGAIAEGCMQGMIPYLPELIPHLIQCLSDKKALVRSITCWTLSRYAHWVVSQPPDTYLKPLMTELLKRILDSNKRVQEAACSAFATLEEEACTELVPYLAYILDTLVFAFSKYQHKNLLILYDAIGTLADSVGHHLNKPEYIQMLMPPLIQKWNMLKDEDKDLFPLLECLSSVATALQSGFLPYCEPVYQRCVNLVQKTLAQAMLNNAQPDQYEAPDKDFMIVALDLLSGLAEGLGGNIEQLVARSNILTLMYQCMQDKMPEVRQSSFALLGDLTKACFQHVKPCIADFMPILGTNLNPEFISVCNNATWAIGEISIQMGIEMQPYIPMVLHQLVEIINRPNTPKTLLENTAITIGRLGYVCPQEVAPMLQQFIRPWCTSLRNIRDNEEKDSAFRGICTMISVNPSGVIQDFIFFCDAVASWINPKDDLRDMFCKILHGFKNQVGDENWRRFSDQFPLPLKERLAAFYGV
modifications: left off: His6, N-terminal, kept
suppression of GR- or PR-induced TDP-43 condensates [4]: suppress the GR- or PR-induced formation of TDP-43 condensates
rescue of GST-GR25 solubility in presence of TDP-43 (GST-GR25 / TDP-43): completely rescued
reversal of poly-GR-enhanced sedimentation of TDP-43 (TDP-43 [5]): efficiently reverted
effect on GR-mediated promotion of TDP-43 turbidity (TDP-43 [6]; 5 μM TNPO1, 2 μM GR20, 5 μM TDP-43, 395 nm, 16 h): effectively suppressed
effect on TDP-43 turbidity increase in absence of GR (TDP-43 [6]; 5 μM TNPO1, 5 μM TDP-43, Tev cleavage, 395 nm): did not affect
suppression of GR-induced precipitation of cytosolic TDP-43 (TDP-43 in HeLa cytosol): efficiently suppressed GR-induced precipitation of cytosolic TDP-43
suppression of phase separation of TDP-43 alone (TDP-43 condensates): unable to abolish condensate formation of TDP-43
